{
  "source": "ChEMBL document CHEMBL4411342",
  "about": "“Pyrrolomycins as antimicrobial agents. Microwave-assisted organic synthesis and insights into their antimicrobial mechanism of action” (Bioorg Med Chem, 2019)",
  "key": {"[1]": {"tested_on": "Pseudomonas aeruginosa", "assay": "Antibiofilm activity against Pseudomonas aeruginosa ATCC 15442 after 24 hrs by crystal violet staining based assay", "assay_type": "functional, organism-based", "details": "ATCC 15442, 24 h", "in_short": "(§1)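 Overnight TSB + 2% w/v glucose cultures (37 °C, 24 h) diluted to 0.5 McFarland, inoculated into 96-well plates of TSB/2% glucose with compound (100 µg/mL screen, or 100–0.001 µM for IC50). Static 37 °C, 24 h; wells PBS-washed, 0.1% crystal violet 30 min, solubilized in 33% acetic acid, OD 540 nm. % inhibition vs growth control; duplicates, ≥3 independent experiments.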"}, "[2]": {"molecular_target": "T1, Sortase A (Staphylococcus aureus, UniProt Q9S446)", "T1 sequence (Q9S446 whole entry)": "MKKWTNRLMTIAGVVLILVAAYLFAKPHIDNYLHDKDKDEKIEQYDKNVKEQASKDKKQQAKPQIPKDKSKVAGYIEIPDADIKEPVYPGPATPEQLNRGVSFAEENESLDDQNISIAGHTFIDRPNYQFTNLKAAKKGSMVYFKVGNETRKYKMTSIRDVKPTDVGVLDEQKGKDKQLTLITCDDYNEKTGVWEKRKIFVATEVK", "assay": "Inhibition of Staphylococcus aureus SrtA using dabcyl-QALPETGEE-edans as substrate preincubated for 1 hr followed by substrate addition and measured at 1 min interval for 1 hr by fluorescence assay", "in_short": "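Recombinant S. aureus SrtA (10 µM) preincubated 1 h at 37 °C in 50 mM Tris-HCl, 5 mM CaCl2, 150 mM NaCl, pH 7.5 with increasing inhibitor levels; FRET peptide added to 50 µM final. Cleavage fluorescence read at ex 350/em 495 nm; progress curves used for IC50. Stocks 10 mM in DMSO; berberine chloride positive control, enzyme-free substrate negative control.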"}, "[3]": {"tested_on": "Staphylococcus aureus", "assay": "Antibiofilm activity against Staphylococcus aureus ATCC 25923 after 24 hrs by crystal violet staining based assay", "assay_type": "functional, organism-based", "details": "ATCC 25923, 24 h", "in_short": "as §1"}, "[4]": {"tested_on": "Staphylococcus aureus", "assay": "Inhibition of Staphylococcus aureus AtlA assessed as reduction in biofilm formation at 1 uM measured after 24 hrs", "in_short": "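S. aureus overnight culture (TSB + 2% glucose, 37 °C, 200 rpm) inoculated 1:100 into TSB/2% glucose containing 1 µM compound (from DMSO stock) in 24-well plates. Static incubation at 37 °C for 24 h. Biofilm inhibition is expressed relative to untreated cultures. Untreated and 0.1% DMSO controls. Triplicate cultivations.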"}, "[5]": {"tested_on": "Staphylococcus aureus", "assay": "Inhibition of Staphylococcus aureus AtlA assessed as reduction in enzyme activity at 1 uM measured after 24 hrs y methylene blue staining based zymography relative to control", "in_short": "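Spent medium from 24 h static S. aureus cultures (1 µM compound; untreated and 0.1% DMSO controls) was centrifuged, and the supernatant was lyophilized and resuspended in Tris-HCl pH 7.4. Proteins were run on 12% SDS-PAGE containing 1 mg/mL Micrococcus lysodeikticus cells. The gel was renatured (Triton X-100 buffer, 37 °C, 16–48 h) and stained with 0.1% methylene blue. Clear bands were quantified by densitometry as lysozyme µg equivalents, in triplicate.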"}},
  "data": [
    {"smiles": "O=C(c1cc(Cl)cc(Cl)c1O)c1[nH]c(Cl)c(Cl)c1Br", "values": [
      {"measurement": "IC50", "setting": "[1]", "value": 170, "unit": "µM"},
      {"measurement": "IC50", "setting": "[2]", "value": 130, "unit": "µM"},
      {"measurement": "IC50", "setting": "[3]", "value": 0.1, "unit": "µM"}
    ]},
    {"smiles": "O=C(c1cc(Cl)cc(Cl)c1O)c1[nH]c(Br)c(Br)c1Br", "values": [
      {"measurement": "IC50", "setting": "[1]", "value": 106, "unit": "µM"},
      {"measurement": "IC50", "setting": "[2]", "value": 130, "unit": "µM"},
      {"measurement": "IC50", "setting": "[3]", "value": 20.3, "unit": "µM"}
    ]},
    {"smiles": "O=C(c1cc(Cl)c(Cl)[nH]1)c1cc(Cl)cc(Cl)c1O", "values": [
      {"measurement": "IC50", "setting": "[1]", "value": 236, "unit": "µM"},
      {"measurement": "IC50", "setting": "[2]", "value": 300, "unit": "µM"},
      {"measurement": "IC50", "setting": "[3]", "value": 0.92, "unit": "µM"}
    ]},
    {"smiles": "O=C(c1cc(Br)ccc1O)c1[nH]c(Br)c(Cl)c1Br", "values": [
      {"measurement": "inhibition", "setting": "[4]", "value": "< 80", "unit": "%"},
      {"measurement": "IC50", "setting": "[1]", "value": 78.9, "unit": "µM"},
      {"measurement": "IC50", "setting": "[2]", "value": 250, "unit": "µM"},
      {"measurement": "fold change (FC)", "setting": "[5]", "value": 2},
      {"measurement": "IC50", "setting": "[3]", "value": 0.0087, "unit": "µM"}
    ]},
    {"smiles": "O=C(c1cc(Br)cc(Br)c1O)c1[nH]c(Br)c(Br)c1Br", "values": [
      {"measurement": "inhibition", "setting": "[4]", "value": "< 80", "unit": "%"},
      {"measurement": "IC50", "setting": "[1]", "value": 74.8, "unit": "µM"},
      {"measurement": "IC50", "setting": "[2]", "value": 140, "unit": "µM"},
      {"measurement": "fold change (FC)", "setting": "[5]", "value": 2},
      {"measurement": "IC50", "setting": "[3]", "value": 0.0034, "unit": "µM"}
    ]},
    {"smiles": "O=C(c1cc(Cl)cc(Cl)c1O)c1[nH]c(Cl)c(Br)c1Cl", "values": [
      {"measurement": "IC50", "setting": "[1]", "value": 18.6, "unit": "µM"},
      {"measurement": "IC50", "setting": "[2]", "value": 160, "unit": "µM"},
      {"measurement": "IC50", "setting": "[3]", "value": 0.0247, "unit": "µM"}
    ]}
  ]
}
